PMC7472862 (Heliyon, 2020)
“And” between values parts separate entries of the source, which are not always exact repeats. Equal values may be shown once.

Columns and labels:
[1] = ABTS radical scavenging assay
Summary of the method: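 ABTS radical cation formed by mixing 7 mM ABTS with 2.4 mM ammonium persulfate (1:1) and leaving 18–24 h in the dark at room temperature. Test compound (20–300 µg/mL) added to the ABTS solution and absorbance read at 734 nm. % inhibition = (OD control − OD sample)/OD control × 100, and IC50 taken from this. Ascorbic acid (10–150 µg/mL) served as positive control.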

[2] = DPPH free radical scavenging assay
Summary of the method: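 Test compound (20–300 µg/mL) mixed with an equal volume of DPPH solution, shaken vigorously, then kept 30 min in the dark at room temperature. Absorbance read at 517 nm. % scavenging = (OD control − OD sample)/OD control × 100, and IC50 derived from this. Ascorbic acid (10–150 µg/mL) served as positive control.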

rat α-glucosidase = experiment: α-glucosidase inhibition method; type: biochemical
Summary of the method: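 Enzyme was the supernatant of rat intestinal acetone powder in saline, sonicated at 4 °C and spun at 1008 ×g (4 °C, 30 min). Test compound (20–300 µg/mL) and enzyme pre-incubated 5 min at 37 °C in 50 mM phosphate pH 6.8. 3 mM PNPG added, then 30 min at 37 °C and A405 read.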

[3] = target: T1, porcine pancreatic α-amylase (Sus scrofa, UniProt P00690); experiment: biochemical; settings: α-Amylase inhibition method IC50 value
T1 sequence (P00690 16-511): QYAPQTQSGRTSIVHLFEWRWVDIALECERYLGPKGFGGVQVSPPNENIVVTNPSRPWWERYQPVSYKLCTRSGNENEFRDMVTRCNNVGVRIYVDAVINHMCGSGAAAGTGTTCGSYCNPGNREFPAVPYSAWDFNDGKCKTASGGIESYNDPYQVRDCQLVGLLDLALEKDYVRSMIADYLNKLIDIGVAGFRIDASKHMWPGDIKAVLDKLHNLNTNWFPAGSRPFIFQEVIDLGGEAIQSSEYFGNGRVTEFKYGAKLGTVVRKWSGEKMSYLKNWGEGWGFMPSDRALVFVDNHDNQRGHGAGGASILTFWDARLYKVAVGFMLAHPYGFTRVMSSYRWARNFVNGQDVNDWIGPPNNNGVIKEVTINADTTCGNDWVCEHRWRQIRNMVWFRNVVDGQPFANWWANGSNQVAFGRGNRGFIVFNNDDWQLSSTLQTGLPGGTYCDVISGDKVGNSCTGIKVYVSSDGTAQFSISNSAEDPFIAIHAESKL

Row | Compound | ABTS Assay IC50 value [1] | DPPH Assay IC50 value [2] | α-Glucosidase inhibition method IC50 value (rat α-glucosidase) | IC50 [3]
1 | CCN(O)N=Nc1ccc(S(=O)(=O)Nc2nccs2)cc1 [ST-2, 3ـhydroxyـ3ـethylـ1ـ(4ـ(Nـ(thiazolـ2ـyl)sulfamoyl)phenyl)triazene] | 232.39 µg/mL and 232.393 µg/mL | 532.35 µg/mL | 219 µg/mL | 707 µM
2 | Cc1ccc(N(O)N=Nc2ccc(S(=O)(=O)Nc3cc(C)on3)cc2)cc1 [SM-6, 3ـhydroxyـ3ـ(4ـmethylphenyl)ـ1ـ(4ـ(Nـ(5ـmethylisoxazolـ3ـyl)sulfamoyl)phenyl)triazene] | 250.26 µg/mL | 550.32 µg/mL | 262.74 µg/mL | 425 µM
3 | Cc1cccc(N(O)N=Nc2ccc(S(=O)(=O)Nc3cc(C)on3)cc2)c1 [SM-5, 3ـhydroxyـ3ـ(3ـmethylphenyl)ـ1ـ(4ـ(Nـ(5ـmethylisoxazolـ3ـyl)sulfamoyl)phenyl)triazene] | 81.50 µg/mL | 660 µg/mL and 660.39 µg/mL | 314.43 µg/mL | 519 µM
4 | CCN(O)N=Nc1ccc(S(=O)(=O)Nc2cc(C)on2)cc1 [SM-2, 3ـhydroxyـ3ـethylـ1ـ(4ـ(Nـ(5ـmethylisoxazolـ3ـyl)sulfamoyl)phenyl)triazene] | 401.72 µg/mL |  | 201.99 µg/mL | 376 µM
5 | Cc1cccc(N(O)N=Nc2ccc(S(=O)(=O)Nc3nccs3)cc2)c1 [ST-5, 3ـhydroxyـ3ـ(3ـmethylphenyl)ـ1ـ(4ـ(Nـ(thiazolـ2ـyl)sulfamoyl)phenyl)triazene] | 92.075 µg/mL | 472.08 µg/mL | 341 µg/mL | 558 µM
6 | CCN(O)N=Nc1ccc(S(=O)(=O)Nc2onc(C)c2C)cc1 [SF-2, 3ـhydroxyـ3ـethylـ1ـ(4ـ(Nـ(3,4ـdimethylisoxazolـ5ـyl)sulfamoyl)phenyl)triazene] | 229.83 µg/mL | 614.17 µg/mL | 248.64 µg/mL | 625 µM
7 | Cc1cc(NS(=O)(=O)c2ccc(N=NN(C)O)cc2)no1 [SM-1, 3ـhydroxyـ3ـmethylـ1ـ(4ـ(Nـ(5ـmethylisoxazolـ3ـyl)sulfamoyl)phenyl)triazene] | 252.96 µg/mL | 426 µg/mL and 426.75 µg/mL |  | 698 µM
8 | Cc1noc(NS(=O)(=O)c2ccc(N=NN(C)O)cc2)c1C [SF-1, 3ـhydroxyـ3ـmethylـ1ـ(4ـ(Nـ(3,4ـdimethylisoxazolـ5ـyl)sulfamoyl)phenyl)triazene] |  | 556.65 µg/mL | 270 µg/mL | 531 µM
9 | O=S(=O)(Nc1nccs1)c1ccc(N=NN(O)c2ccccc2)cc1 [ST-4, 3ـhydroxyـ3ـphenylـ1ـ(4ـ(Nـ(thiazolـ2ـyl)sulfamoyl)phenyl)triazene] |  | 565.88 µg/mL | 280.03 µg/mL | 550 µM
10 | Cc1noc(NS(=O)(=O)c2ccc(N=NN(O)c3ccccc3)cc2)c1C [SF-4, 3ـhydroxyـ3ـphenylـ1ـ(4ـ(Nـ(3,4ـdimethylisoxazolـ5ـyl)sulfamoyl)phenyl)triazene] |  | 578.76 µg/mL | 233 µg/mL | 452 µM
11 | CCCN(O)N=Nc1ccc(S(=O)(=O)Nc2nccs2)cc1 [ST-3, 3ـhydroxyـ3ـpropylـ1ـ(4ـ(Nـ(thiazolـ2ـyl)sulfamoyl)phenyl)triazene] | 160.145 µg/mL | 662 µg/mL and 662.79 µg/mL | 252 µg/mL | 586 µM
12 | Cc1ccc(N(O)N=Nc2ccc(S(=O)(=O)Nc3onc(C)c3C)cc2)cc1 [SF-6, 3ـhydroxyـ3ـ(4ـmethylphenyl)ـ1ـ(4ـ(Nـ(3,4ـdimethylisoxazolـ5ـyl)sulfamoyl)phenyl)triazene] | 70 µg/mL and 70.62 µg/mL | 587.28 µg/mL | 329 µg/mL | 612 µM
13 | Cc1cccc(N(O)N=Nc2ccc(S(=O)(=O)Nc3onc(C)c3C)cc2)c1 [SF-5, 3ـhydroxyـ3ـ(3ـmethylphenyl)ـ1ـ(4ـ(Nـ(3,4ـdimethylisoxazolـ5ـyl)sulfamoyl)phenyl)triazene] | 164.34 µg/mL | 423 µg/mL and 423.91 µg/mL | 292 µg/mL | 546 µM and 548 µM
14 | O=C1O[C@H]([C@@H](O)CO)C(O)=C1O [ascorbic acid, reference compound] | 69.13 (ascorbic acid) μg/mL | 29.12 (ascorbic acid) μg/mL |  | 
15 | CN(O)N=Nc1ccc(S(=O)(=O)Nc2nccs2)cc1 [ST-1, 3ـhydroxyـ3ـmethylـ1ـ(4ـ(Nـ(thiazolـ2ـyl)sulfamoyl)phenyl)triazene] |  | 488 µg/mL and 488.06 µg/mL | 238 µg/mL | 559 µM
16 | CCCN(O)N=Nc1ccc(S(=O)(=O)Nc2onc(C)c2C)cc1 [SF-3, 3ـhydroxyـ3ـpropylـ1ـ(4ـ(Nـ(3,4ـdimethylisoxazolـ5ـyl)sulfamoyl)phenyl)triazene] | 218.94 µg/mL | 490.82 µg/mL | 235.55 µg/mL | 419 µM
17 | C[C@H]1O[C@H](O[C@H]2[C@H](O)[C@@H](O)[C@@H](O[C@H]3[C@H](O)[C@@H](O)C(O)O[C@@H]3CO)O[C@@H]2CO)[C@H](O)[C@@H](O)[C@@H]1N[C@H]1C=C(CO)[C@@H](O)[C@H](O)[C@H]1O (some centres unmarked) [acarbose, reference compound] |  |  | 12.21 (acarbose) μg/mL | 
18 | CCCN(O)N=Nc1ccc(S(=O)(=O)Nc2cc(C)on2)cc1 [SM-3, 3ـhydroxyـ3ـpropylـ1ـ(4ـ(Nـ(5ـmethylisoxazolـ3ـyl)sulfamoyl)phenyl)triazene] | 282.32 µg/mL | 624 µg/mL | 222.91 µg/mL | 624 µM
19 | Cc1cc(NS(=O)(=O)c2ccc(N=NN(O)c3ccccc3)cc2)no1 [SM-4, 3ـhydroxyـ3ـphenylـ1ـ(4ـ(Nـ(5ـmethylisoxazolـ3ـyl)sulfamoyl)phenyl)triazene] | 104.13 µg/mL | 583.31 µg/mL | 249 µg/mL | 469 µM
